According to publication PMC8295177 (Cancer discovery, 2021):
Several values for one entry are separate records, joined by “and”; a condition that tells them apart may be missing. Equal values may be shown once. Read-outs that look alike come from different tables or passages of the source.

What was measured:
[1] = test system: EGFRex20ins mutants; details: cited from earlier work
[2] = test system: unselected stage IV NSCLC; details: second-line monotherapy; cited from earlier work
[3] = test system: patients with advanced NSCLC refractory to standard therapies; experiment: Phase 1 dose-escalation study; format: in vivo
[4] = Plasma pharmacokinetics of mobocertinib in dose-escalation patients; format: in vivo, human; details: oral
In short: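 Patients with NSCLC took oral capsules once daily in continuous 28-day cycles. Plasma was sampled at prespecified times after the first dose (Cycle 1, Day 1) and at steady state (Cycle 2, Day 1). Drug and active metabolites were quantified by validated LC-MS. Tmax, Cmax and AUC0–24 came from noncompartmental analysis. Effective half-life was derived from accumulation as a geometric mean.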

[5] = test system: patients treated with mobocertinib 160 mg daily; experiment: Safety and tolerability; format: in vivo, human; details: for Treatment-related TEAE Anemia, Any Grade / Treatment-related TEAE Anemia, Grade ≥3 / Treatment-related TEAE Decreased appetite, Any Grade / Treatment-related TEAE Decreased appetite, Grade ≥3 / Treatment-related TEAE Dermatitis acneiform, Any Grade / Treatment-related TEAE Dermatitis acneiform, Grade ≥3 / Treatment-related TEAE Diarrhea, Any Grade / Treatment-related TEAE Diarrhea, Grade ≥3 / Treatment-related TEAE Dry skin, Any Grade / Treatment-related TEAE Dry skin, Grade ≥3 / Treatment-related TEAE Dyspepsia, Any Grade / Treatment-related TEAE Dyspepsia, Grade ≥3 / Treatment-related TEAE Fatigue, Any Grade / Treatment-related TEAE Fatigue, Grade ≥3 / Treatment-related TEAE GERD, Any Grade / Treatment-related TEAE GERD, Grade ≥3 / Treatment-related TEAE Increased lipase, Any Grade / Treatment-related TEAE Increased lipase, Grade ≥3 / Treatment-related TEAE Nausea, Any Grade / Treatment-related TEAE Nausea, Grade ≥3 / Treatment-related TEAE Paronychia, Any Grade / Treatment-related TEAE Paronychia, Grade ≥3 / Treatment-related TEAE Pruritus, Any Grade / Treatment-related TEAE Pruritus, Grade ≥3 / Treatment-related TEAE Rash maculo-papular, Any Grade / Treatment-related TEAE Rash maculo-papular, Grade ≥3 / Treatment-related TEAE Rash, Any Grade / Treatment-related TEAE Rash, Grade ≥3 / Treatment-related TEAE Stomatitis, Any Grade / Treatment-related TEAE Stomatitis, Grade ≥3 / Treatment-related TEAE Vomiting, Any Grade / Treatment-related TEAE Vomiting, Grade ≥3: number (%) of patients
In short: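 Safety pooled phase 1 and phase 2 patients who received at least one dose at an initial 160 mg daily, given orally in continuous 28-day cycles. Treatment-related TEAEs were tallied at any grade and at grade ≥3. The EGFRex20ins NSCLC subgroup came from dose escalation plus expansion cohort 1. Grade 3–4 toxicity led to withholding the drug, with up to two dose reductions allowed.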

[6] = test system: previously treated NSCLC with EGFRex20ins mutations; experiment: Investigator-assessed antitumor activity; format: in vivo, human; details: for Best confirmed response: Stable disease: observed ≥6 weeks after first dose
[7] = test system: NSCLC with EGFRex20ins mutations; details: cited from earlier work
[8] = 28 patients with EGFRex20ins mutations treated at 160 mg daily
[9] = 136 patients treated at 160 mg daily
[10] = all patients treated at 160 mg daily (n=136)
[11] = patients with EGFRex20ins treated at 160 mg daily (n=28)
[12] = 80 mg total daily dose (n=9), includes 80 mg daily and 40 mg twice daily
[13] = 39 response-evaluable patients with advanced NSCLC and EGFRex20ins mutations, phase 1

## C=CC(=O)N1CCC(Oc2cc3c(Nc4ccc(Cl)c(Cl)c4F)ncnc3cc2OC)CC1 [Poziotinib]
[1]
  inhibition of EGFRex20ins mutants in vitro: potent inhibition

## CC(=O)O[C@@]12CO[C@@H]1C[C@H](O)[C@@]1(C)C(=O)[C@H](O)C3=C(C)[C@@H](OC(=O)[C@H](O)[C@@H](NC(=O)OC(C)(C)C)c4ccccc4)C[C@@](O)([C@@H](OC(=O)c4ccccc4)[C@H]21)C3(C)C [Docetaxel]
[2]
  median duration of response: approximately 6 months

## C=CC(=O)Nc1cc(Nc2ncc(C(=O)OC(C)C)c(-c3cn(C)c4ccccc34)n2)c(OC)cc1N(C)CCN(C)C [mobocertinib]
[3]; human, in vivo, po, 28 days
  recommended phase 2 dose (RP2D): 160 mg daily
[3]; oral, 28-day cycles, dose escalation 5-180 mg daily
  maximum tolerated dose (MTD): 160 mg daily
[4]; human, plasma
  half-life: 11 to 17 h
[4]; dose range 5 mg to 180 mg daily
  exposure (AUC0–24) dose dependence: approximately dose-proportional
[5]; [8]
  patients with AEs leading to discontinuation: 25%
  patients with AEs requiring dose interruption: 57%
  patients with AEs requiring dose reduction: 18%
[5]; [9]
  patients who experienced a treatment-emergent adverse event (TEAE): 99%
  patients with TEAEs considered related to mobocertinib treatment: 96%
  patients with TEAEs requiring discontinuation: 16%
  patients with TEAEs requiring dose interruption: 54%
  patients with TEAEs requiring dose reduction: 17%
  patients with grade 3 or higher treatment-related TEAEs: 40%
  patients with serious treatment-related TEAEs: 13%
  serious treatment-related TEAE diarrhea, patients: 4%
  serious treatment-related TEAE vomiting, patients: 4%
  treatment-related diarrhea, any grade, patients: 83%
  treatment-related diarrhea, grade ≥3, patients: 21%
  treatment-related nausea, any grade, patients: 43%
  treatment-related rash, any grade, patients: 33%
  treatment-related vomiting, any grade, patients: 26%
[5]; 136 patients treated at 160 mg daily (7/136)
  diarrhea leading to discontinuation, patients: 5%
[5]; [10]
  Treatment-related TEAE Anemia, Any Grade: 19 (14)
  Treatment-related TEAE Anemia, Grade ≥3: 3 (2)
  Treatment-related TEAE Decreased appetite, Any Grade: 29 (21)
  Treatment-related TEAE Decreased appetite, Grade ≥3: 1 (1)
  Treatment-related TEAE Dermatitis acneiform, Any Grade: 19 (14)
  Treatment-related TEAE Dermatitis acneiform, Grade ≥3: 1 (1)
  Treatment-related TEAE Diarrhea, Any Grade: 113 (83)
  Treatment-related TEAE Diarrhea, Grade ≥3: 28 (21)
  Treatment-related TEAE Dry skin, Any Grade: 30 (22)
  Treatment-related TEAE Dry skin, Grade ≥3: 0
  Treatment-related TEAE Dyspepsia, Any Grade: 16 (12)
  Treatment-related TEAE Dyspepsia, Grade ≥3: 0
  Treatment-related TEAE Fatigue, Any Grade: 28 (21)
  Treatment-related TEAE Fatigue, Grade ≥3: 2 (1)
  Treatment-related TEAE GERD, Any Grade: 17 (13)
  Treatment-related TEAE GERD, Grade ≥3: 0
  Treatment-related TEAE Increased lipase, Any Grade: 15 (11)
  Treatment-related TEAE Increased lipase, Grade ≥3: 7 (5)
  Treatment-related TEAE Nausea, Any Grade: 58 (43)
  Treatment-related TEAE Nausea, Grade ≥3: 5 (4)
  Treatment-related TEAE Paronychia, Any Grade: 22 (16)
  Treatment-related TEAE Paronychia, Grade ≥3: 0
  Treatment-related TEAE Pruritus, Any Grade: 14 (10)
  Treatment-related TEAE Pruritus, Grade ≥3: 0
  Treatment-related TEAE Rash maculo-papular, Any Grade: 22 (16)
  Treatment-related TEAE Rash maculo-papular, Grade ≥3: 1 (1)
  Treatment-related TEAE Rash, Any Grade: 45 (33)
  Treatment-related TEAE Rash, Grade ≥3: 1 (1)
  Treatment-related TEAE Stomatitis, Any Grade: 28 (21)
  Treatment-related TEAE Stomatitis, Grade ≥3: 5 (4)
  Treatment-related TEAE Vomiting, Any Grade: 36 (26)
  Treatment-related TEAE Vomiting, Grade ≥3: 5 (4)
[5]; [11]
  Treatment-related TEAE Anemia, Any Grade: 5 (18)
  Treatment-related TEAE Anemia, Grade ≥3: 0
  Treatment-related TEAE Decreased appetite, Any Grade: 11 (39)
  Treatment-related TEAE Decreased appetite, Grade ≥3: 0
  Treatment-related TEAE Dermatitis acneiform, Any Grade: 5 (18)
  Treatment-related TEAE Dermatitis acneiform, Grade ≥3: 0
  Treatment-related TEAE Diarrhea, Any Grade: 23 (82)
  Treatment-related TEAE Diarrhea, Grade ≥3: 9 (32)
  Treatment-related TEAE Dry skin, Any Grade: 5 (18)
  Treatment-related TEAE Dry skin, Grade ≥3: 0
  Treatment-related TEAE Dyspepsia, Any Grade: 6 (21)
  Treatment-related TEAE Dyspepsia, Grade ≥3: 0
  Treatment-related TEAE Fatigue, Any Grade: 4 (14)
  Treatment-related TEAE Fatigue, Grade ≥3: 1 (4)
  Treatment-related TEAE GERD, Any Grade: 3 (11)
  Treatment-related TEAE GERD, Grade ≥3: 0
  Treatment-related TEAE Increased lipase, Any Grade: 7 (25)
  Treatment-related TEAE Increased lipase, Grade ≥3: 2 (7)
  Treatment-related TEAE Nausea, Any Grade: 11 (39)
  Treatment-related TEAE Nausea, Grade ≥3: 3 (11)
  Treatment-related TEAE Paronychia, Any Grade: 8 (29)
  Treatment-related TEAE Paronychia, Grade ≥3: 0
  Treatment-related TEAE Pruritus, Any Grade: 5 (18)
  Treatment-related TEAE Pruritus, Grade ≥3: 0
  Treatment-related TEAE Rash maculo-papular, Any Grade: 7 (25)
  Treatment-related TEAE Rash maculo-papular, Grade ≥3: 1 (4)
  Treatment-related TEAE Rash, Any Grade: 13 (46)
  Treatment-related TEAE Rash, Grade ≥3: 0
  Treatment-related TEAE Stomatitis, Any Grade: 6 (21)
  Treatment-related TEAE Stomatitis, Grade ≥3: 2 (7)
  Treatment-related TEAE Vomiting, Any Grade: 10 (36)
  Treatment-related TEAE Vomiting, Grade ≥3: 2 (7)
[6]; 80 mg total daily dose (n=9)
  Best confirmed response: Not evaluated: 0 n (%)
  Best confirmed response: Progressive disease: 1 (11) n (%)
  Best confirmed response: Stable disease: 6 (67) n (%)
[6]; [12]
  Best confirmed response: Complete response: 1 (11) n (%)
  Best confirmed response: Partial response: 1 (11) n (%)
[6]; 120 mg daily (4/21)
  confirmed ORR: 19%
[6]; 120 mg daily (n=21)
  Best confirmed response: Complete response: 1 (5) n (%)
  Best confirmed response: Not evaluated: 3 (14) n (%)
  Best confirmed response: Partial response: 3 (14) n (%)
  Best confirmed response: Progressive disease: 3 (14) n (%)
  Best confirmed response: Stable disease: 11 (52) n (%)
[6]; 160 mg daily (12/28; 95% CI 24–63%)
  investigator-assessed confirmed ORR: 43%
[6]; 160 mg daily (24/28; 95% CI 67–96%)
  disease control rate: 86%
[6]; 160 mg daily (n=28)
  Best confirmed response: Complete response: 0 n (%)
  Best confirmed response: Not evaluated: 2 (7) n (%)
  Best confirmed response: Partial response: 12 (43) n (%)
  Best confirmed response: Progressive disease: 2 (7) n (%)
  Best confirmed response: Stable disease: 12 (43) n (%)
[6]; 160 mg daily, 28 EGFRex20ins patients (95% CI 4.4–15.6)
  median PFS: 7.3 months and 7 months
[6]; 160 mg daily, 28 EGFRex20ins patients (95% CI 5.0–not reached)
  median duration of response in confirmed responders: 14 months and 13.9 months
[6]; 160 mg daily, 28 EGFRex20ins patients (95% CI 16–53%)
  12-month event-free rate (PFS): 34%
[6]; 160 mg daily, patients with baseline brain metastases (3/12; 95% CI 5–57%)
  investigator-assessed confirmed ORR: 25%
[6]; 160 mg daily, patients with baseline brain metastases (95% CI 1.8–15.9)
  median investigator-assessed PFS: 3.7 months
[6]; 160 mg daily, patients with baseline brain metastases (95% CI 3–52%)
  12-month event-free rate (PFS): 23%
[6]; 160 mg daily, patients without baseline brain metastases (9/16; 95% CI 30–80%)
  investigator-assessed confirmed ORR: 56%
[6]; 160 mg daily, patients without baseline brain metastases (95% CI 5.0–16.6)
  median duration of response in confirmed responders: 13.8 months
[6]; 160 mg daily, patients without baseline brain metastases (95% CI 18–66%)
  12-month event-free rate (PFS): 43%
[6]; 5–40 mg daily (0/12)
  confirmed ORR: 0%
[6]; 5–40 mg daily (n=12)
  Best confirmed response: Complete response: 0 n (%)
  Best confirmed response: Not evaluated: 2 (17) n (%)
  Best confirmed response: Partial response: 0 n (%)
  Best confirmed response: Progressive disease: 7 (58) n (%)
  confirmed ORR: 0 [0–26] n (%) [95% CI]
  Best confirmed response: Stable disease: 3 (25) n (%)
[6]; 80-mg total daily dose (2/9)
  confirmed ORR: 22%

B1: amivantamab: an intravenous bispecific antibody that targets EGFR and MET (antibody, chains of the INN, looked up, V domains shown)
VH: QVQLVESGGGVVQPGRSLRLSCAASGFTFSTYGMHWVRQAPGKGLEWVAVIWDDGSYKYYGDSVKGRFTISRDNSKNTLYLQMNSLRAEDTAVYYCARDGITMVRGVMKDYFDYWGQGTLVTVSS
VL: AIQLTQSPSSLSASVGDRVTITCRASQDISSALVWYQQKPGKAPKLLIYDASSLESGVPSRFSGSESGTDFTLTISSLQPEDFATYYCQQFNSYPLTFGGGTKVEIK
VH2: QVQLVQSGAEVKKPGASVKVSCETSGYTFTSYGISWVRQAPGHGLEWMGWISAYNGYTNYAQKLQGRVTMTTDTSTSTAYMELRSLRSDDTAVYYCARDLRGTNYFDYWGQGTLVTVSS
VL2: DIQMTQSPSSVSASVGDRVTITCRASQGISNWLAWFQHKPGKAPKLLIYAASSLLSGVPSRFSGSGSGTDFTLTISSLQPEDFATYYCQQANSFPITFGQGTRLEIK
[7]; [13]
  investigator-assessed response rate (ORR): 36%
  median PFS: 8.3 months
[7]; patients with NSCLC with EGFRex20ins and other EGFR mutations
  median PFS: 8.3
